pIC50: −log10 of the molar value. Calls of active or inactive are those of the source. The rule behind the calls is not given here.
Assays:
[1] = Unbound plasma concentration in C57BL/6N mouse plasma at 0.1 mg/kg, po measured at 3 hrs; format: ADME, organism-based; conditions: in vivo
[2] = Unbound plasma concentration in C57BL/6N mouse plasma at 0.3 mg/kg, po measured at 3 hrs; format: ADME, organism-based; conditions: in vivo
[3] = Oral bioavailability in dog at 1 mg/kg; format: ADME, organism-based, Canis lupus familiaris; conditions: in vivo
[4] = test system: Pancreatic islet; assay: Induction of glucose-dependent insulin secretion in human pancreatic islets at 0.5 and 5 uM preincubated for 30 mins with glucose followed by compound addition measured after 60 mins by ELISA
[5] = Clearance in dog at […], iv or 1 mg/kg, po; format: ADME, organism-based, Canis lupus familiaris; conditions: in vivo
[6] = Drug uptake in C57BL/6N mouse whole blood at 3 mg/kg, po measured at 3 hrs; format: ADME, organism-based; conditions: read-out: Drug uptake
In short: (§1)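 Whole-blood compound exposure was measured 3 h after oral dosing (0.03-3 mg/kg) in HFD mice run through the OGTT dose titration. Unbound levels were derived using the plasma free fraction.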

[7] = test system: Mus musculus; assay: Antidiabetic activity in HFD fed C57BL/6N mouse assessed as increase in circulating active GLP-1 levels at 10 mg/kg, po pretreated for 60 mins measured 5 mins post glucose challenge by OGTT; format: functional, organism-based
In short: (§2)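 The SSTR5 antagonist was given orally at 10 mg/kg, alone or combined with des-fluoro sitagliptin at 10 mg/kg, ahead of an oral glucose challenge. Blood was sampled 5 min after glucose for circulating total GLP-1, active GLP-1[7-36] amide and plasma insulin.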

[8] = Solubility of the compound in 10% tween formulation; format: physicochemical
[9] = target: Cytochrome P450 2D6 (Homo sapiens, UniProt P10635); assay: Inhibition of human CYP2D6; format: ADME
[10] = Drug uptake in C57BL/6N mouse whole blood at 1 mg/kg, po measured at 3 hrs; format: ADME, organism-based; conditions: read-out: Drug uptake; in short: as §1
[11] = Half life in rat at 1 mg/kg, iv or 2 mg/kg, po; format: ADME, organism-based; conditions: in vivo
In short: (§3)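 Rat pharmacokinetics after separate intravenous (1 mg/kg) and oral (2 mg/kg) dosing. Clearance is reported in mL/kg/min and half-life in hours. Oral bioavailability is given as F (%).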

[12] = target: Cytochrome P450 2C9 (Homo sapiens, UniProt P11712); assay: Inhibition of human CYP2C9; format: ADME
[13] = Half life in dog at […], iv or 1 mg/kg, po; format: ADME, organism-based, Canis lupus familiaris; conditions: in vivo
[14] = Clearance in rat at 1 mg/kg, iv or 2 mg/kg, po; format: ADME, organism-based; conditions: in vivo; in short: as §3
[15] = Fraction unbound in rhesus monkey plasma at 0.1 uM using [3H]-labeled compound; format: ADME, cell-free, Macaca mulatta
[16] = Drug uptake in C57BL/6N mouse whole blood at 0.1 mg/kg, po measured at 3 hrs; format: ADME, organism-based; conditions: read-out: Drug uptake; in short: as §1
[17] = test system: Mus musculus; assay: Antidiabetic activity in HFD fed SSTR5 knock-out C57BL/6N mouse assessed as decrease in blood glucose AUC at 0.03 to 3 mg/kg administered as single oral dose pretreated for 60 mins followed by glucose challenge measured after 120 mins by OGTT; format: functional, organism-based
[18] = target: T1, Nuclear receptor subfamily 1 group I member 2 (Homo sapiens, UniProt O75469); assay: Activation of human PXR; format: ADME
T1 sequence (O75469 whole entry): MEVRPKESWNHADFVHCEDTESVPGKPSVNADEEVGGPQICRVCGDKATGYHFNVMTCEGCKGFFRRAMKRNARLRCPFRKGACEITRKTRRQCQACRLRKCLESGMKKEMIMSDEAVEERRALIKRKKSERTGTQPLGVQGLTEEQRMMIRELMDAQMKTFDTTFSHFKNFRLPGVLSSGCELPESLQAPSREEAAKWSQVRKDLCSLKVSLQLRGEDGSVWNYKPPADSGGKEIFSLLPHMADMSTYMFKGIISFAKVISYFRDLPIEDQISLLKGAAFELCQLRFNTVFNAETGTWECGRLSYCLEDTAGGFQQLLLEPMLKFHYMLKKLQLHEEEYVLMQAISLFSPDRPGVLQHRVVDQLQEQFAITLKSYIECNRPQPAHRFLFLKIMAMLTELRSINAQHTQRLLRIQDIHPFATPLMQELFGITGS

[19] = Volume of distribution in rat at 1 mg/kg, iv or 2 mg/kg, po; format: ADME, organism-based; conditions: in vivo
[20] = test system: Mus musculus; assay: Antidiabetic activity in HFD fed C57BL/6N mouse assessed as increase in plasma insulin levels at 10 mg/kg, po cotreated with DPP4 inhibitor des-fluoro sitagliptin pretreated with compound for 60 mins followed by glucose challenge measured after 120 mins by OGTT; format: functional, organism-based
[21] = test system: Pancreatic islet; assay: Induction of glucagon secretion in human pancreatic islets in presence of glucose by ELISA; format: functional, cell-based
In short: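 In the same human islet incubations, SST-14 and glucagon secretion were monitored alongside insulin.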

[22] = target: Somatostatin receptor type 1 (Homo sapiens, UniProt P30872); assay: Antagonist activity at human SSTR1 expressed in CHO-K1 cell membranes; format: functional, cell-based
In short: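 Counter-screen by filtration membrane binding: competitive displacement of radiolabeled SST-28 from cell membranes expressing human SSTR1, SSTR2, SSTR3 or SSTR4. The IC50 is the mean of at least duplicate experiments within a maximal threefold range.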

[23] = target: Voltage-dependent L-type calcium channel subunit alpha-1C (Homo sapiens, UniProt Q13936); assay: Inhibition of Cav1.2 (unknown origin)
[24] = Clearance in rhesus monkey at […], iv or 1 mg/kg, po; format: ADME, organism-based, Macaca mulatta; conditions: in vivo
[25] = test system: Mus musculus; assay: Antidiabetic activity in HFD fed C57BL/6N mouse assessed as increase in circulating active GLP-1 levels at 10 mg/kg, po cotreated with DPP4 inhibitor des-fluoro sitagliptin pretreated with compound for 60 mins followed by glucose challenge measured after 120 mins by OGTT; format: functional, organism-based
[26] = test system: Mus musculus; assay: Antidiabetic activity in HFD fed C57BL/6N mouse assessed as increase in circulating total GLP-1 levels at 10 mg/kg, po pretreated for 60 mins measured 5 mins post glucose challenge by OGTT; format: functional, organism-based; in short: as §2
[27] = test system: Pancreatic islet; assay: Induction of glucose-dependent insulin secretion in human pancreatic islets at 0.5 to 5 uM preincubated for 30 mins with 2 mM glucose followed by compound addition measured after 60 mins by ELISA; format: functional, cell-based
In short: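 Isolated pancreatic islets from non-diabetic human donors were incubated with compound at 0.5 or 5 µM in 2 mM (G2) or 16 mM (G16) glucose. Insulin secretion was measured against a DMSO control, with P<0.05 significance.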

[28] = test system: Mus musculus; assay: Antidiabetic activity in HFD fed C57BL/6N mouse assessed as increase in plasma insulin levels at 10 mg/kg, po pretreated for 60 mins measured 5 mins post glucose challenge by OGTT; format: functional, organism-based; in short: as §2
[29] = Volume of distribution in rhesus monkey at […], iv or 1 mg/kg, po; format: ADME, organism-based, Macaca mulatta; conditions: in vivo
[30] = target: Sodium channel protein type 5 subunit alpha (Homo sapiens, UniProt Q14524); assay: Inhibition of Nav1.5 (unknown origin)
[31] = test system: Mus musculus; assay: Antidiabetic activity in HFD fed C57BL/6N mouse assessed as decrease in blood glucose AUC at 0.1 mg/kg administered as single oral dose pretreated for 60 mins followed by glucose challenge measured after 120 mins by OGTT; format: functional; set-up: scale not given: the % may be the effect or the level left
In short: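 Oral dose titration (0.03-3 mg/kg) in HFD-fed mice, n=8. Dosing was followed by an oral glucose tolerance test. Net blood glucose AUC was expressed as % reduction versus vehicle, with P values versus vehicle.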

Voltage-dependent L-type calcium channel subunit alpha-1C, sequence (Q13936 whole entry): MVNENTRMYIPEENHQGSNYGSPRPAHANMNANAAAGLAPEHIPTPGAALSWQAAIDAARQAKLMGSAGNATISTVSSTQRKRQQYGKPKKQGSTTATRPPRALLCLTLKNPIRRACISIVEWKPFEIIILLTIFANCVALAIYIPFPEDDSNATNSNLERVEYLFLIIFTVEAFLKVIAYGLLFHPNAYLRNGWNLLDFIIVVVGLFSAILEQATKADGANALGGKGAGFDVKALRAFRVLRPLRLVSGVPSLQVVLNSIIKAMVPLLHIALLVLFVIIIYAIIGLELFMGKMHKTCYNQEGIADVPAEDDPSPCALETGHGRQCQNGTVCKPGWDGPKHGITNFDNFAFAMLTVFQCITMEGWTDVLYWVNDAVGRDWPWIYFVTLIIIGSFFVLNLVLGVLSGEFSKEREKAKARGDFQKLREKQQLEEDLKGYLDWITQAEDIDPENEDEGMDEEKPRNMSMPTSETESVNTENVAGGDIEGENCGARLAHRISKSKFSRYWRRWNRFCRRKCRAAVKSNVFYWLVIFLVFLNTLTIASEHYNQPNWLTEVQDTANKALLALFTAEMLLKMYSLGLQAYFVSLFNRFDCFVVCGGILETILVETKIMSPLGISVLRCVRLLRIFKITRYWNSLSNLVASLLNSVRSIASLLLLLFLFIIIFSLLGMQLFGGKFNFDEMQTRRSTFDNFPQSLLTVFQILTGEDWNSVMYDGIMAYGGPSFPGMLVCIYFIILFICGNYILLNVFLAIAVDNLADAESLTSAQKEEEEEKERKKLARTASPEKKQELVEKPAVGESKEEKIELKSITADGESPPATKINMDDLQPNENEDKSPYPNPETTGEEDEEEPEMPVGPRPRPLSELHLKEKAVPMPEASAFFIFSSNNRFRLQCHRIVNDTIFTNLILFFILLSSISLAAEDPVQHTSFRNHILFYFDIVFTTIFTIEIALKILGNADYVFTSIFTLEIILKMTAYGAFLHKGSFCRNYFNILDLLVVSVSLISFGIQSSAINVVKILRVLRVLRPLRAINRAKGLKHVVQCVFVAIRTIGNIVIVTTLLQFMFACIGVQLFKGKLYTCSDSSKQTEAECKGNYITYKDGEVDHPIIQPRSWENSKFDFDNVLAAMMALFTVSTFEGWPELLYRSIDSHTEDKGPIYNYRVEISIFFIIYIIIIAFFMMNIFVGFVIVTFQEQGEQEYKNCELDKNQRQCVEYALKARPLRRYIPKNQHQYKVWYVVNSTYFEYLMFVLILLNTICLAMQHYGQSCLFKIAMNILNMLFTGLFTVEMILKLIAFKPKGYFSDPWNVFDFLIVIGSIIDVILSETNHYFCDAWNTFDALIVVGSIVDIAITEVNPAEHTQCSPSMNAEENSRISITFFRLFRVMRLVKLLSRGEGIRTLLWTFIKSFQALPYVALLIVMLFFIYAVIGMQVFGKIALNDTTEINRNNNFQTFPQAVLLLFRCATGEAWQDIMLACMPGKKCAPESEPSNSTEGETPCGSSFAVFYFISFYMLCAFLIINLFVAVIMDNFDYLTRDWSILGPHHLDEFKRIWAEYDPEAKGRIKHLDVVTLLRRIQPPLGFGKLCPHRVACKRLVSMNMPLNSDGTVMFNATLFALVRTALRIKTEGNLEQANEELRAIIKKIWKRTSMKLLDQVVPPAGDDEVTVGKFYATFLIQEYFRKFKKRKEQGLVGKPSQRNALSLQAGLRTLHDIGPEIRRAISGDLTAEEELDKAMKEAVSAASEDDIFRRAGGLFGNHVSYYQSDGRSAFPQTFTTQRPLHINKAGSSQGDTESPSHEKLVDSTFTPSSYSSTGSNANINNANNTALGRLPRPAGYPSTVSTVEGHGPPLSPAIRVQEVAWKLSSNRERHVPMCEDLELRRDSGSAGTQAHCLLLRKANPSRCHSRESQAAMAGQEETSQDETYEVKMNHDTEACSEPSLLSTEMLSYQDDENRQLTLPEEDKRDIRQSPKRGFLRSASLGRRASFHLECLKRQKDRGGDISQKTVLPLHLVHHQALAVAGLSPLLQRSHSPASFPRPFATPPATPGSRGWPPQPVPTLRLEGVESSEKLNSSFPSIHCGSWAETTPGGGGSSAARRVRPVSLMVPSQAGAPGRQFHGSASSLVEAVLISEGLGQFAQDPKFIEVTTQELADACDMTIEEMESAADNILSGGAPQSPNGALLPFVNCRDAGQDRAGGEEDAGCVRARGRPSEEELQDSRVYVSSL
Cytochrome P450 2C9, sequence (P11712 whole entry): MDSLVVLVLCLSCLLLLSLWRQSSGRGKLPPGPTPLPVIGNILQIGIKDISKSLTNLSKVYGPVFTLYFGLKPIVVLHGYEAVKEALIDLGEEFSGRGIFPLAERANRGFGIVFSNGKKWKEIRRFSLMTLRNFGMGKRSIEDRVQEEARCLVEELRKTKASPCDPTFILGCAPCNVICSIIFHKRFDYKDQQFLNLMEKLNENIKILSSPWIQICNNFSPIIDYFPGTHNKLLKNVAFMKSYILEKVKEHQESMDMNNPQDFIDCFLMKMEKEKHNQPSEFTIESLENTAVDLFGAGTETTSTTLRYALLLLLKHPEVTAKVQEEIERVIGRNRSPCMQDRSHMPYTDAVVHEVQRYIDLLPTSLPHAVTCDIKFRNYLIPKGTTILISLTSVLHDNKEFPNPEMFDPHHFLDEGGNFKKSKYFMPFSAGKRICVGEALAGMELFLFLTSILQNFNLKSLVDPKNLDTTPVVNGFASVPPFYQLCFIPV
Cytochrome P450 2D6, sequence (P10635 whole entry): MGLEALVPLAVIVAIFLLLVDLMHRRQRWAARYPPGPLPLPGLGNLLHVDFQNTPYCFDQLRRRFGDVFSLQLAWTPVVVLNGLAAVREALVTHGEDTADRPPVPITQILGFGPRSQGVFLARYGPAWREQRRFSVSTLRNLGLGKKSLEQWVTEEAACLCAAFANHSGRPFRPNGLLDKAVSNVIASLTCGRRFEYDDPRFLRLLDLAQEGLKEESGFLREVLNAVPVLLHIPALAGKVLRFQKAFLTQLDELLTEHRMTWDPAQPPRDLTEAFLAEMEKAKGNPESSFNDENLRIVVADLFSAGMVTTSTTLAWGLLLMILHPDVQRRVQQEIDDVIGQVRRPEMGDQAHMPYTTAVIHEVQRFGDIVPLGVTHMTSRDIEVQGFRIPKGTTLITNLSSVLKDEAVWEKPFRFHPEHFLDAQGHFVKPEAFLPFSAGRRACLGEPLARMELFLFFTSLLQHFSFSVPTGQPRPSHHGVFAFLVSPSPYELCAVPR
Somatostatin receptor type 1, sequence (P30872 whole entry): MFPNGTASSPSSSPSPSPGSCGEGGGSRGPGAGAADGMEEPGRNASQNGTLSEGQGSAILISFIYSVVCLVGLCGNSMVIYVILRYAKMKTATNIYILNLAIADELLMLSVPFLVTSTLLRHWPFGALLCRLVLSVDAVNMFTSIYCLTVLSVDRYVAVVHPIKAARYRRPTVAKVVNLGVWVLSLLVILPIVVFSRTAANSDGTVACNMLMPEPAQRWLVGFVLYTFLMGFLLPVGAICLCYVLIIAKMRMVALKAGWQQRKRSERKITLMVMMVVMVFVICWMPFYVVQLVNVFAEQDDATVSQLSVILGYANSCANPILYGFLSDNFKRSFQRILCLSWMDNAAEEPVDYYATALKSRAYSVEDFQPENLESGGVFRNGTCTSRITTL

- Cp(f) [1]: 0.5 nM
- Cp(f) [2]: 1.6 nM
- bioavailability [3]: 72%
- clearance [5]: 2.2 mL/min/kg
- concentration at 3 h [6]: 351 nM
- solubility [8]: 5300 µg/mL
- pIC50 [9]: < 4.30
- concentration at 3 h [10]: 131 nM
- half-life [11]: 1.9 h
- pIC50 [12]: < 4.30
- half-life [13]: 16.5 h
- clearance [14]: 15.2 mL/min/kg
- Fu [15]: 5.4%
- concentration at 3 h [16]: 11 nM
- Activity [18]: Not Active
- Vd [19]: 2.38 L/kg
- pIC50 [22]: < 5.00
- clearance [24]: 11.8 mL/min/kg
- Vd [29]: 1.39 L/kg
Compound: CCOc1cc(CN2CCC3(CC2)CC(=O)N(c2ccc(C(=O)O)cc2)C3)cc(OCC)c1-c1ccc(F)cc1.O=C(O)C(F)(F)F
- Activity [4]: Active
- Activity [7]: Active
- Activity [17]: inactive
- Activity [20]: Active
- Activity [21]: inactive
- pIC50 [23]: < 4.82
- Activity [25]: Active
- Activity [26]: Active
- Activity [27]: inactive
- Activity [28]: Active
- pIC50 [30]: < 4.82
- Activity [31]: 58%
